Screens as filed in PubChem.
UPR XBP1 act – adaptive UPR (XBP1) activation; CHO-XBP1 luciferase reporter, IRE1-XBP1 UPR activation, luminescence; percent of tunicamycin response, DMSO as zero; activation, % at 20 µM; 330,000 tested, 0.33% active; AID 463104;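 active = versus positive control, 20 µM dose yields 30% or more activation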;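 note: 100% = tunicamycin at 10 µg/mL and 0% = DMSO only wells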
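Material: CHO cell line with stable XBP1 luciferase reporter; schedule: 16-18 h cell attachment at 37 °C, then 6 h compound exposure; signal: glow luminescence from Steady-Glo reagent; medium: serum-containing F12 medium, 10% FBS; benchmarks: tunicamycin 10 µg/mL and vehicle-only wells; read-out: percent activation relative to tunicamycin reference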
697 NFkB inh – inhibitors of the PMA/ionomycin-induced NF-kB reporter in 697 B cells; 330,000 tested, 0.33% active; 697 B-cell NF-kB luciferase reporter, 16 h; inhibition, % at 4 µM; in the data active = inhibition above about 35%
CHOP UPR activ – activators of apoptotic arm of unfolded protein response (CHOP). activation, % at 10 µM. CHO-CHOP luciferase reporter, UPR activation, luminescence; percent of tunicamycin response over DMSO baseline. AID 449763. 330,000 tested, 0.34% active;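 active = at 10 µM dose, activation of 40% or more, normalized to positive control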;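 note: 100% = tunicamycin at 10 µg/mL and 0% = DMSO alone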
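System: CHO-CHOP luciferase reporter cell line; amount: 500 cells/well; buffer or medium: F12 medium containing 10% fetal bovine serum; incubation: 6 h compound exposure at 37 °C after overnight seeding; measured by: luciferase luminescence after 10 min with Steady-Glo reagent; evaluation: % reporter activation, DMSO baseline versus tunicamycin full activation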
Jurkat NFkB inh – lowers PMA/ionomycin-induced NF-kB signal in Jurkat cells; PMA/ionomycin-induced NF-kB luciferase reporter, luminescence; inhibition, % at 4 µM; 330,000 tested, 0.53% active; in the data active = inhibition above about 50%
CHOP inh – blocks CHOP induction under ER stress | CHO-K1 CHOP-promoter luciferase, tunicamycin-induced, 15-18 h | inhibition, % at 10 µM | 220,000 tested, 3.8% active;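 active = compounds that reduced the stress-induced luciferase reporter signal by more than about 70% of percent inhibition, limit read from the data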;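 note: 0% = tunicamycin plus vehicle and 100% = wells without tunicamycin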
Gli-Sufu antag – blocks Gli-Sufu signaling in a luciferase reporter | Sufu-KO-LIGHT fibroblasts, Gli luciferase reporter luminescence | inhibition, % at 5 µM | 340,000 tested, 0.74% active | AID 588413;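 active = inhibition above about 55%, limit read from the data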;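 note: 0% = DMSO-treated cells and 100% = wells with medium but no cells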
XBP1 UPR conf – adaptive UPR (XBP1) activation, confirmed | 1,000 tested, 63% active | AID 485299 | CHO-XBP1 IRE1-XBP1 luciferase reporter, luminescence | activation, % at 20 µM | shares compounds with UPR XBP1 act;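 active = reporter signal at least 30% of the positive control's activation in two or more of four replicate wells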;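 note: plate controls were DMSO negative control for no effect and tunicamycin 10 µg/mL positive control for full effect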
The depositor's hits bear a star. This is a sample that favours compounds with a hit; in the whole collection about 3.9% have one here.

What do the screens show for `COc1cc([N+](=O)[O-])ccc1NC(=S)NNC(=O)c1ccc2c(c1)OCO2`?
UPR XBP1 act: 30*; 697 NFkB inh: -17; CHOP UPR activ: -1; Jurkat NFkB inh: -3; Gli-Sufu antag: -27; XBP1 UPR conf: 0

How did Cc1onc(-c2ccccc2)c1C(=O)n1nnc2ccccc21 do in these assays?
UPR XBP1 act: -3; 697 NFkB inh: 11; CHOP UPR activ: 0; Jurkat NFkB inh: 6; CHOP inh: -43; Gli-Sufu antag: 19

How did COCCOC(=O)c1c(C)oc2ccc(OC(=O)c3ccc4c(c3)OCO4)cc12 do in these assays?
UPR XBP1 act: 76*; 697 NFkB inh: -10; CHOP UPR activ: 8; Jurkat NFkB inh: -8; CHOP inh: 69; Gli-Sufu antag: 6; XBP1 UPR conf: 0

What do the screens show for `Cc1nn(-c2ccccc2)c(C)c1NC(=O)COC(=O)C1CC(=O)N(CCc2ccccc2)C1` (stereo not drawn)?
UPR XBP1 act: 0; 697 NFkB inh: 8; CHOP UPR activ: -1; Jurkat NFkB inh: 14; Gli-Sufu antag: -2

What do the screens show for `C=CCN=C1S/C(=C/c2cccc([N+](=O)[O-])c2)C(=O)N1CC=C`?
UPR XBP1 act: 33*; 697 NFkB inh: 10; CHOP UPR activ: 9; Jurkat NFkB inh: -3; CHOP inh: -9; Gli-Sufu antag: -30; XBP1 UPR conf: 47*

What do the screens show for `O=c1cc(CN2CCN(c3ccc(F)cc3)CC2)c2cc3c(cc2o1)CCCC3`?
UPR XBP1 act: 100*; 697 NFkB inh: 4; CHOP UPR activ: 35; Jurkat NFkB inh: -6; CHOP inh: -16; Gli-Sufu antag: 6; XBP1 UPR conf: 96*

How did Cc1ccc(NC(=O)CC2OC(=O)c3ccccc32)cc1S(=O)(=O)N1CCOCC1 (stereo not drawn) do in these assays?
UPR XBP1 act: 1; 697 NFkB inh: 11; CHOP UPR activ: 2; Jurkat NFkB inh: 14; Gli-Sufu antag: 2

What do the screens show for `Cc1ccc(Cn2c(=N)n(CC(=O)c3ccc([N+](=O)[O-])cc3)c3ccccc32)cc1`?
UPR XBP1 act: 67*; 697 NFkB inh: 0; CHOP UPR activ: 15; Jurkat NFkB inh: 30; CHOP inh: 9; Gli-Sufu antag: 14; XBP1 UPR conf: 18

What do the screens show for `CC(NCC(=O)Nc1ccccc1C(=O)NC1CC1)c1cccc(C(F)(F)F)c1` (stereo not drawn)?
UPR XBP1 act: 3; 697 NFkB inh: -29; CHOP UPR activ: 0; Jurkat NFkB inh: -15; Gli-Sufu antag: 5

What do the screens show for `Cc1ccc(C2=Nc3ccc(Br)cc3C(c3ccncc3)=NN2)cc1`?
UPR XBP1 act: 37*; 697 NFkB inh: -18; CHOP UPR activ: 4; Jurkat NFkB inh: -3; CHOP inh: 31; Gli-Sufu antag: -9; XBP1 UPR conf: 45*

Results for Cc1noc(C)c1CSCC(=O)Nc1nc2ccc(S(C)(=O)=O)cc2s1 ?
UPR XBP1 act: 0; 697 NFkB inh: 27; CHOP UPR activ: 0; Jurkat NFkB inh: -5; Gli-Sufu antag: -1

Results for O=C(N1CCN(c2ncccn2)CC1)C12CC3CC(CC(C3)C1)C2 ?
UPR XBP1 act: 0; 697 NFkB inh: 6; CHOP UPR activ: 1; Jurkat NFkB inh: -4; Gli-Sufu antag: 38

How did CC1OC23CCCCC2C(C#N)(C(=N)O3)C1(C#N)C#N (stereo not drawn) do in these assays?
UPR XBP1 act: -1; 697 NFkB inh: 8; CHOP UPR activ: 1; Jurkat NFkB inh: 7; CHOP inh: 12; Gli-Sufu antag: -7

What do the screens show for `C=CCn1c(NC(=O)c2ccccc2Cl)c(C#N)c2nc3ccccc3nc21`?
UPR XBP1 act: 35*; 697 NFkB inh: -10; CHOP UPR activ: 0; Jurkat NFkB inh: 4; CHOP inh: -16; Gli-Sufu antag: 5; XBP1 UPR conf: -1

What do the screens show for `COc1ccc(C2(C)NC(=O)N(CC3CCCCC3)C2=O)cc1` (stereo not drawn)?
UPR XBP1 act: 5; 697 NFkB inh: -16; CHOP UPR activ: 0; Jurkat NFkB inh: -6; Gli-Sufu antag: -31

How did CCOC(=O)N/N=C/c1c(C)nn(-c2ccccc2Cl)c1Cl do in these assays?
UPR XBP1 act: 6; 697 NFkB inh: -57; CHOP UPR activ: 5; Jurkat NFkB inh: -20; CHOP inh: 15; Gli-Sufu antag: -81

How did Cn1c(=O)[nH]c(=O)c2c1nc(N1CCN(CCO)CC1)n2Cc1ccccc1 do in these assays?
UPR XBP1 act: -3; 697 NFkB inh: 5; CHOP UPR activ: -2; Jurkat NFkB inh: -3; Gli-Sufu antag: 7

Results for Cc1ccc(Nc2nc3ccc(Cl)cc3n3cnnc23)cc1F ?
UPR XBP1 act: 32*; 697 NFkB inh: 16; CHOP UPR activ: 2; Jurkat NFkB inh: 16; Gli-Sufu antag: 16; XBP1 UPR conf: 48*

What do the screens show for `O=C(Nc1ccc(SC(F)F)cc1)c1cc(-c2ccncc2)nc2ccccc12`?
UPR XBP1 act: 64*; 697 NFkB inh: 2; CHOP UPR activ: 8; Jurkat NFkB inh: 18; XBP1 UPR conf: 48*

What do the screens show for `C[C@@H]1CN([C@H](C)CO)C(=O)Cc2cc(NS(=O)(=O)c3ccc(Cl)cc3)ccc2O[C@H]1CN(C)Cc1ccc(C(F)(F)F)cc1`?
UPR XBP1 act: 48*; 697 NFkB inh: -13; CHOP UPR activ: 28; Jurkat NFkB inh: 1; Gli-Sufu antag: 4; XBP1 UPR conf: 22

What do the screens show for `COCCNC(=O)C1CC(c2cccc(F)c2)=NO1` (stereo not drawn)?
UPR XBP1 act: 31*; 697 NFkB inh: 14; CHOP UPR activ: -1; Jurkat NFkB inh: 4; CHOP inh: -9; Gli-Sufu antag: -14; XBP1 UPR conf: 0

What do the screens show for `O=[N+]([O-])c1cccc(S(=O)(=O)N2CCN(c3ccccn3)CC2)c1`?
UPR XBP1 act: -7; 697 NFkB inh: -5; CHOP UPR activ: -2; Jurkat NFkB inh: -1; Gli-Sufu antag: 7

How did Cc1cc(-n2c(SCC(=O)Nc3ccc(Br)cc3)nc3n[nH]c(C)c3c2=N)ccc1Cl do in these assays?
UPR XBP1 act: 36*; 697 NFkB inh: 16; CHOP UPR activ: 5; Jurkat NFkB inh: 22; Gli-Sufu antag: -4; XBP1 UPR conf: 20

How did COc1ccc2nc(C)cc(N/N=C/c3ccccc3)c2c1 do in these assays?
UPR XBP1 act: 14; 697 NFkB inh: -28; CHOP UPR activ: 12; Jurkat NFkB inh: 38; Gli-Sufu antag: 16
